Experiments:
[1] = Induction of locomotor activity in C57BL/6J mouse assessed as increase in traveled distance every 10 mins at 3 and 10 mg/kg, ip; type: organism-based; settings: in vivo
D(2) dopamine receptor [2] = molecular target: T1, D(2) dopamine receptor (Homo sapiens, UniProt P14416); assay: Displacement of [3H]N-methylspiperone from human D2R expressed in HEK293 cell membranes incubated for 1 hr by radioligand binding assay
Summary of the method: (§1)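 Membranes from HEK293 cells stably expressing human D2R (20 µg protein) or D4R (30 µg protein). Buffer: EBSS with 0.2 mM sodium metabisulfite and 0.4 nM [3H]N-methylspiperone. Test compound at 11 half-log dilutions (100 µM–100 pM or 10 µM–10 pM) in 30% DMSO vehicle. Incubated 1 h at room temperature; nonspecific binding with 10 µM butaclamol.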

D(3) dopamine receptor = D(3) dopamine receptor (Homo sapiens, UniProt P35462); assay: Displacement of [3H]N-methylspiperone from human D3R expressed in HEK293 cell membranes incubated for 1 hr by radioligand binding assay
Sequence of D(3) dopamine receptor (P35462 whole entry): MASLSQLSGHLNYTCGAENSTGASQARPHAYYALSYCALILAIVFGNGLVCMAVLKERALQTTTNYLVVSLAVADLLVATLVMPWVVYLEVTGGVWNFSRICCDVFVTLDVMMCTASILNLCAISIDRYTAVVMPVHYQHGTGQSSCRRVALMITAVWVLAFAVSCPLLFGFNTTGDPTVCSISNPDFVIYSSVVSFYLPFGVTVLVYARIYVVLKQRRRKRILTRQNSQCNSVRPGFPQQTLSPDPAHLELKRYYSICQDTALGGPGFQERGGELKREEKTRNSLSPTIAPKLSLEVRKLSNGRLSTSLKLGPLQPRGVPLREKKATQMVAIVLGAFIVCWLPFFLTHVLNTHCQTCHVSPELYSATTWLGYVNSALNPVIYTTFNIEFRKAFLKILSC

D(4) dopamine receptor = molecular target: T2, D(4) dopamine receptor (Homo sapiens, UniProt P21917); assay: Displacement of [3H]N-methylspiperone from human D4R expressed in HEK293 cell membranes incubated for 1 hr by radioligand binding assay; summary of the method: as §1
T2 sequence (P21917 whole entry): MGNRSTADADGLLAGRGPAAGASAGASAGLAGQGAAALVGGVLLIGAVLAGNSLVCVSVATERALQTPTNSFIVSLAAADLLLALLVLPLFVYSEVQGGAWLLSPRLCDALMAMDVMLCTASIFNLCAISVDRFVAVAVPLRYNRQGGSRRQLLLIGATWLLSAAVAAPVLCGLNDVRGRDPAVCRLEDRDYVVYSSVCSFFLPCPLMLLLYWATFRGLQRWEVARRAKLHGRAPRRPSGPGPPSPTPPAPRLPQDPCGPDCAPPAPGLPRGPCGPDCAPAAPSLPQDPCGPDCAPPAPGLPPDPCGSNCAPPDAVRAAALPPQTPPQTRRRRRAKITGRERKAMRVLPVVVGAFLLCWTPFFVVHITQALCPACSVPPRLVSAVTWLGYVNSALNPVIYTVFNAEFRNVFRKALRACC

D(2) dopamine receptor [3] = molecular target: T1, D(2) dopamine receptor; assay: Antagonist activity at DRD2 (unknown origin) expressed in HEK293T cells transfected with Galphai1-RLuc8 and gamma2-GFP10 assessed as inhibition of quinpirole-induced Gi1 activation pre-incubated with quinpirole for 10 mins before compound incubation for 10 mins by BRET assay; type: cell-based, HEK-293T
Summary of the method: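 HEK-293T cells co-transfected with Flag-tagged D2 receptor, RLuc8-fused Gαi1, GFP10-fused Gγ and untagged Gβ, using constant total plasmid DNA at various partner ratios. Cells preincubated 10 min with 1 µM quinpirole, then 10 min with test compound. Read-out: BRET as fluorescence at 535 nm after 5 µM coelenterazine 400a.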

[4] = Displacement of [3H]WIN35,428 from human DAT Y156F mutant expressed in COS7 cell membranes incubated for >90 mins by radioligand binding assay; settings: cos-7
[5] = molecular target: T3, Sodium-dependent dopamine transporter (Homo sapiens, UniProt Q01959); assay: Displacement of [3H]WIN35,428 from wild type human DAT expressed in COS7 cell membranes incubated for >90 mins by radioligand binding assay; set-up: species or system COS-7
T3 sequence (Q01959 whole entry): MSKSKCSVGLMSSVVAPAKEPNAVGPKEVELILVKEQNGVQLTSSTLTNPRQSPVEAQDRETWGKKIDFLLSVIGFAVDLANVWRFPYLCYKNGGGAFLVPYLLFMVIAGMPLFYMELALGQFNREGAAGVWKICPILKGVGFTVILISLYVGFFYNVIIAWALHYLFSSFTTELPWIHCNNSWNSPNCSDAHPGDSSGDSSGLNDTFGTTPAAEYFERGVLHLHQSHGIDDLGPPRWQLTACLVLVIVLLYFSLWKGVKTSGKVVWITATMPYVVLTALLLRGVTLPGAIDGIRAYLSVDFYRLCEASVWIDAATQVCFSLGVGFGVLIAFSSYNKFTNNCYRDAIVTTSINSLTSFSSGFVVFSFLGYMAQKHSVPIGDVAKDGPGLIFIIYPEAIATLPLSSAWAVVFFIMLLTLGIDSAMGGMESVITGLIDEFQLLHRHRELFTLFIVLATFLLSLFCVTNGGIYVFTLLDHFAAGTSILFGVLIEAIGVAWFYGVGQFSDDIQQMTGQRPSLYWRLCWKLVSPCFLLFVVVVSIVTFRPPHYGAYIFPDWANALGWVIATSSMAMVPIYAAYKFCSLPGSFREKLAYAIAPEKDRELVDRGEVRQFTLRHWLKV

[6] = molecular target: T3, Sodium-dependent dopamine transporter; assay: Inhibition of DAT (unknown origin) expressed in COS7 cells assessed as reduction in [3H]DA uptake incubated for 5 mins by beta-scintillation counting method; type: cell-based, COS-7
[7] = Stability in mouse liver microsomes assessed as half life at 10 uM in presence of NADPH regenerating system by LC/MS/MS method; type: ADME
Summary of the method: (§2)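 Mouse liver microsomes (0.5 mg/mL) in 100 mM potassium phosphate pH 7.4 with NADPH regenerating system. Compound at 10 µM final; testosterone as positive control. Parent compound loss followed over time by LC/MS/MS on a C18 column with formic acid/acetonitrile gradient.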

[8] = Stability in mouse liver microsomes assessed as compound remaining at 10 uM in absence of NADPH regenerating system measured after 60 mins by LC/MS/MS method; type: ADME, microsome; settings: read-out: Stability
[9] = Stability in mouse liver microsomes assessed as compound remaining at 10 uM in presence of NADPH regenerating system measured up to 70 mins by LC/MS/MS method; type: ADME; settings: read-out: Stability
[10] = Stability in mouse liver microsomes assessed as compound remaining at 10 uM in presence of NADPH regenerating system measured at 60 mins by LC/MS/MS method; type: ADME; settings: read-out: Stability; summary of the method: as §2
[11] = Induction of locomotor activity in C57BL/6J mouse assessed as increase in traveled distance every 10 mins at 10 mg/kg, ip; type: organism-based; settings: in vivo
[12] = Induction of locomotor activity in C57BL/6J mouse assessed as increase in traveled distance every 10 mins at 10 to 30 mg/kg, ip; type: organism-based; settings: in vivo

T1 sequence (P14416 whole entry): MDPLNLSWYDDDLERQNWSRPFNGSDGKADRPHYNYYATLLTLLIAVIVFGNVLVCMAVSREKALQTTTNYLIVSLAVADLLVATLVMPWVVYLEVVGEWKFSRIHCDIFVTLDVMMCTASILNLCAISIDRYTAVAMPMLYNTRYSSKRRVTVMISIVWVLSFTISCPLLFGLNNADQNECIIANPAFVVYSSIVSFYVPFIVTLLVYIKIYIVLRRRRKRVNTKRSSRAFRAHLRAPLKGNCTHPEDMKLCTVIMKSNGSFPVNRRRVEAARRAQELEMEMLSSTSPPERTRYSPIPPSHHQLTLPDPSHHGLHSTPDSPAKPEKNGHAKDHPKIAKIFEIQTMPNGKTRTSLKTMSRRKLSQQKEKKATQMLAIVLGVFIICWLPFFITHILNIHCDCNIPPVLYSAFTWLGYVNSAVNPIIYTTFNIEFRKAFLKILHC

Compound | Activity [1] | Ki (D(2) dopamine receptor [2]) | Ki (D(3) dopamine receptor) | Ki (D(4) dopamine receptor) | IC50 (D(2) dopamine receptor [3]) | Ki [4] | Ki [5] | Ki [6] | half-life at 10 µM ([7]; liver microsomes) | remaining at 1 h, 10 µM [8] | remaining at 70 min, 10 µM [9] | t1/2 ([7]; microsomes, 10 µM) | remaining at 1 h, 10 µM [10] | Activity [11] | Activity [12]
COC(=O)[C@H]1[C@@H](OC(=O)c2ccccc2)C[C@@H]2CC[C@H]1N2C [COCAINE] | Dose-dependent effect |  |  |  |  |  |  |  |  |  |  |  |  |  | 
CC(O)CN1CCN(CCSC(c2ccc(F)cc2)c2ccc(F)cc2)CC1 (stereo not drawn) |  | 693 nM | 424 nM | 6300 nM | > 10000 nM | 267 nM | 101 nM | 200 nM | 1 h | > 95% | 50% |  |  |  | 
[O-][S+](CCN1CCN(CC(O)Cc2ccccc2)CC1)C(c1ccc(F)cc1)c1ccc(F)cc1 (stereo not drawn) |  | 78.6 nM | 652 nM | 1750 nM | > 10000 nM | 97 nM | 6.5 nM | 12 nM |  | > 95% |  | 0.217 h | 4% | Non-Toxic | Dose-dependent effect

— ChEMBL document CHEMBL3862037 (J Med Chem, 2016)
